PAFAH1B2 FP inh – PAFAH1B2 enzyme inhibitors, primary screen, biochemical, fluorescence polarization, human | recombinant PAFAH1B2, FP-rhodamine activity probe | AID 492953, 2010 | inhibition, % at 3.39 µM | 340,000 compounds, 1.2% hits | Platelet-activating factor acetylhydrolase IB subunit alpha2 (Homo sapiens), P68402;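 active means inhibition above the mean of all tested compounds plus 3 SD, cut at about 24% in these data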;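 further: 0% = enzyme with DMSO and 100% = wells lacking PAFAH1B2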
PAFAH2 FP inh – PAFAH2 enzyme inhibitors, primary screen, biochemical, fluorescence polarization, human. Platelet-activating factor acetylhydrolase 2, cytoplasmic (Homo sapiens), Q99487. recombinant PAFAH2, FP-rhodamine activity probe. inhibition, % at 3.39 µM. 340,000 compounds, 0.99% hits. AID 492956, 2010;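 active means inhibition above the mean over all tested compounds plus 3 SD, cut at about 30% in these data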;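 further: inhibitors block probe labeling of enzyme so polarization drops; 0% = enzyme with DMSO and 100% = wells lacking PAFAH2 protein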
IMP-1 inh – IMP-1 metallo-beta-lactamase inhibitors, primary screen, biochemical, epi-absorbance readout, Pseudomonas aeruginosa enzyme; purified IMP-1, nitrocefin hydrolysis, epi-absorbance fluorescence; inhibition, % at 5.6 µM; 290,000 compounds, 0.45% hits; AID 1556, 2009;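 active means inhibition above the mean plus 3 SD of all compounds in the same screening run, cut at about 4.5% in these data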;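 further: 0% = IMP-1 with DMSO and 100% = DMSO wells lacking enzyme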
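Assay system: purified recombinant IMP-1 beta-lactamase. Input: IMP-1 0.2 nM before substrate addition. Buffer or medium: Zinc- and detergent-supplemented HEPES buffer, pH 7.1. Schedule: 25 °C, 15 min preincubation, 25 min reaction. Signal: Epi-absorbance fluorescence, 480 nm excitation, 530 nm emission. Evaluation: percent inhibition from optical density relative to buffer-blank wells.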
VIM-2 inhibitor – VIM-2 metallo-beta-lactamase inhibitors, primary screen, biochemical, epi-absorbance readout, Pseudomonas aeruginosa enzyme. purified VIM-2, nitrocefin hydrolysis, epi-absorbance fluorescence. inhibition, % at 5.6 µM. 290,000 compounds, 0.89% hits;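 active means inhibition above the mean of all tested compounds plus 3 SD, cutoff set per screening run, cut at about 7.5% in these data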;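 further: red hydrolysis product quenches plate fluorescence so inhibitors raise well fluorescence; 0% = enzyme with DMSO and 100% = DMSO without enzyme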
PAFAH1B3 FP inh – PAFAH1B3 enzyme inhibitors, primary screen, biochemical, fluorescence polarization, human. Platelet-activating factor acetylhydrolase IB subunit alpha1 (Homo sapiens), Q15102. recombinant PAFAH1B3, FP-rhodamine probe. AID 492972, 2010. 340,000 compounds, 0.28% hits. inhibition, % at 3.39 µM;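 active means inhibition above the screen-wide average of all tested compounds plus 3 SD, cut at about 25% in these data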;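 further: 0% = enzyme with DMSO only and 100% = wells lacking PAFAH1B3 protein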
Target sequence (Q15102 whole entry, looked up): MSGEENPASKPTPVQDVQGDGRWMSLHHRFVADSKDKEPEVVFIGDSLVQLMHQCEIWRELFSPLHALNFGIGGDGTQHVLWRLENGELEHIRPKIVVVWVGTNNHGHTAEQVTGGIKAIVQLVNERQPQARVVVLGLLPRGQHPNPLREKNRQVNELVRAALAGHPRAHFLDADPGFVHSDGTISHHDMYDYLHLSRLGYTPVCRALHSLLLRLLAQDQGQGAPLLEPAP
pPAFAH FP inh – pPAFAH enzyme inhibitors, primary screen, biochemical, fluorescence polarization, human. Platelet-activating factor acetylhydrolase (Homo sapiens), Q13093. recombinant pPAFAH, FP-rhodamine probe fluorescence polarization. inhibition, % at 3.39 µM. 330,000 compounds, 1.5% hits;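 active means inhibition above the mean inhibition across the screen plus 3 SD, cut at about 25% in these data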;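 further: inhibitors block binding of the rhodamine activity-based probe so polarization drops; 0% = enzyme with DMSO and 100% = wells lacking pPAFAH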
Target sequence (Q13093 whole entry, looked up): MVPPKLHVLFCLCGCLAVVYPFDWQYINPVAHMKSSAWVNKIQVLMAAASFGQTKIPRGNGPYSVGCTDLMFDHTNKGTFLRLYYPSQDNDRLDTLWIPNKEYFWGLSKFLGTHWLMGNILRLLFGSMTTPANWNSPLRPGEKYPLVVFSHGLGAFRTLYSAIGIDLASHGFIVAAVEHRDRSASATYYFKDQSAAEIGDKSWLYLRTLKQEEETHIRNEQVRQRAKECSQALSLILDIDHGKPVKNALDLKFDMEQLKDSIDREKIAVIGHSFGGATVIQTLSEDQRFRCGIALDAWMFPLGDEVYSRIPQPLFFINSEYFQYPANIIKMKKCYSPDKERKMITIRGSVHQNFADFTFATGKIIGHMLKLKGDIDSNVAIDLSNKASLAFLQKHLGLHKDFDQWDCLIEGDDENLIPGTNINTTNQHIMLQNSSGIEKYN
* = called active by the depositor; · = no result shown. In the library only some 3.6% were active in any assay of this set; here they are far more common.

SMILES | PAFAH1B2 FP inh | PAFAH2 FP inh | IMP-1 inh | VIM-2 inhibitor | PAFAH1B3 FP inh | pPAFAH FP inh
Cc1cnnc2c1-c1nonc1CC2 | 5 | 3 | 4.5* | -2 | -2 | 11
CCN1CCN(c2ccc(S(=O)(=O)N3CCCCC3)cc2NC(=O)/C=C/c2cc(OC)ccc2OC)CC1 | -7 | 0 | -3 | -2 | -2 | 26*
CCOC(=O)N1C(=O)NC(=O)C1c1ccc(Cl)cc1 (configuration not stated) | 3 | -7 | · | · | 5 | ·
COc1ccc(CS(=O)(=O)/C(Cl)=C(/Cl)C(=O)Nc2ccc(OC)nc2)cc1 | -3 | 4 | -6 | -5 | -6 | 0
O=C1C(O)=C(O)C(=O)c2ccccc21 | 3 | 15 | · | · | 30* | 10
CCc1c(O)nc(SCC(=O)c2ccccc2)n(-c2ccccc2)c1=O | 1 | 14 | 1 | -3 | 9 | 26*
CCOC(=O)c1c[nH]c2c(C)ccc(Cl)c2c1=O | 11 | 6 | -2 | 6 | 3 | -7
CC(Oc1ccccc1)C(=O)Nc1nnc(S(=O)(=O)Nc2ccccc2)s1 (configuration not stated) | 10 | 5 | -3 | -1 | 7 | 29*
CC12CC3(C)CC(C)(C1)CC(C(=O)NC1=NCCS1)(C2)C3 | 2 | -10 | -4 | -2 | 1 | -2
O=C(CSc1nc2ccccc2c(=O)n1-c1ccccc1Cl)NCC1CCCO1 (configuration not stated) | 1 | -6 | · | · | 9 | -2
Cc1nc(SCc2nc3cc(Cl)c(F)cc3[nH]2)c2oc3ccccc3c2n1 | -29 | -67 | · | · | -56 | -26
COc1ccc(S(=O)(=O)N2c3ccc(F)cc3CCC2C)cc1 (configuration not stated) | 27* | -11 | · | · | 11 | 0
C=CCN1C(=O)C(Cc2ccc(Br)cc2)S/C1=N\N=C\c1ccco1 (configuration not stated) | 0 | 5 | -3 | -2 | 6 | -1
O/N=C1/C2C3C(Br)C4C5CC(C1C53)C24 (configuration not stated) | 29* | 5 | -2 | -5 | 10 | 3
C/C(N)=C(/C#N)C(=O)COC(=O)CCSc1ccccc1Cl | 6 | 0 | 3 | 1 | 5 | 9
CC(=O)c1cccc(NC(=O)CSc2nc(=O)n(CCN3CCOCC3)c3c2CCCC3)c1 | 5 | 6 | · | · | 12 | -1
O=C1c2cccnc2C(=O)N1Cc1ccc(S(=O)(=O)N2CCN(c3ccc(Cl)cc3)CC2)cc1 | 6 | -1 | 2 | 8.5* | 6 | -6
CCOc1ccc(N(C)S(=O)(=O)c2ccc(-c3cc(C)no3)s2)cc1 | 1 | -3 | -2 | -3 | -2 | 5
Cc1nc(SCC(=O)c2ccccc2)c(C#N)c(-c2ccco2)c1C(=O)NCc1ccco1 | -2 | 9 | 5.0* | 6 | -3 | 18
CCCCCC(=O)Nc1nc(C)c(-c2csc(Nc3cc(Cl)ccc3C)n2)s1 | 6 | -20 | 12* | -6 | 19 | 9
O=S(=O)(Nc1cccc(-c2ccc(N3CCCCCC3)nn2)c1)c1ccccc1Cl | 21 | -14 | -2 | -2 | -1 | 29*
CCc1noc(C)c1C(=O)OCC(=O)NCc1ccccc1OC | 4 | 3 | · | · | 5 | 0
COc1ccccc1Nc1ccc2c(O)cc(S(=O)(=O)O)cc2c1 | 34* | 75* | · | · | 75* | ·
CN1C(=O)C(C)(C)c2cc(S(=O)(=O)NCCc3ccc(Cl)cc3)ccc21 | 24* | 5 | -2 | -1 | 3 | 30*
CC1(C)C[C@H](O)[C@@]23C[C@@H](OC2=O)[C@]2(C)C(=CCC4[C@@]5(C)CC[C@H](O)C(C)(C)C5CC[C@]42C)[C@@H]3C1 (some centres not stated) | · | · | · | · | · | -1
SMILES | PAFAH1B2 FP inh | PAFAH2 FP inh | IMP-1 inh | VIM-2 inhibitor | PAFAH1B3 FP inh | pPAFAH FP inh
O=C(CCSc1ccccc1)Nc1ccc(S(=O)(=O)N2CCOCC2)cc1 | 19 | 1 | 47* | 0 | 2 | 5
O=C(Nc1ncn[nH]1)c1ccc(Cl)c(Cl)c1 | 1 | -2 | · | · | 3 | ·
CC(C)=C1C(=O)NN(c2ccc(F)c(Cl)c2)C1=O | 2 | 10 | -6 | -1 | 0 | 23
O=C(OCC(=O)N1CCCCC1)c1cccs1 | 4 | 10 | · | · | 6 | 2
O=C(/C=C/c1ccco1)NC(=S)Nc1ccc(O)c(-c2nc3ccccc3s2)c1 | -3 | 13 | 2 | -2 | -1 | 25*
COc1cccc(NS(=O)(=O)c2ccc(-n3cccn3)cc2)c1 | 5 | -3 | -4 | -2 | 2 | 4
COc1ccc(NS(=O)(=O)c2ccc(C)c(C(=O)N(C)Cc3ccc(C)cc3)c2)cc1 | -1 | 7 | · | · | 9 | 28*
O=C(O)C1C2C=CC(C2)C1C(=O)NCc1ccc(Cl)cc1Cl (configuration not stated) | 9 | 3 | 7.6* | -1 | -1 | 1
COc1cc([N+](=O)[O-])ccc1-c1ccc(/C=N/NC(=O)OC(C)(C)C)o1 | -1 | -4 | -3 | 0 | 4 | 3
Cc1ccccc1NS(=O)(=O)c1ccc(OCC(=O)NCc2ccccn2)cc1 | 2 | 11 | -3 | -2 | 10 | 29*
CCCc1ccc2oc(C(=O)N3CCC(COC)C3)c(C)c2c1 (configuration not stated) | 5 | 10 | 0 | 2 | -2 | 27*
Cc1c(C)c2ccc(OC(C)C(=O)N[C@@H](Cc3c[nH]c4ccccc34)C(=O)O)c(C)c2oc1=O (some centres not stated) | 24* | 1 | -4 | 0 | 3 | -2
Cc1ccc(NC(=O)C2CCN(S(C)(=O)=O)CC2)c(C)c1 | 3 | 1 | 0 | -1 | 10 | ·
COc1ccc(-c2cc(-c3cc(F)ccc3O)[nH]n2)cc1OC | 1 | -13 | 5.2* | -3 | 10 | 13
O=C(NCCc1ccccc1)c1ccccc1Cl | -5 | 3 | -5 | -1 | 9 | -5
Cc1ccc(S(=O)(=O)Nc2ccc3c(c2)n(C)c(=O)n3C)c(C)c1 | 4 | 8 | -1 | -2 | 3 | -6
COC(=O)c1ccc(COC(=O)CNS(=O)(=O)c2ccccc2)cc1 | 0 | 7 | -4 | -6 | 12 | 2
CCN(CC)c1ccc(C=C(c2nnnn2-c2ccc(C)cc2)c2nnnn2-c2ccc(C)cc2)cc1 | 4 | 0 | 52* | -3 | 3 | -3
O=S(=O)(O)c1cc(O)ccc1O | 1 | -4 | · | · | 6 | 3

Screening data as filed in PubChem BioAssay.
